Laboratory results from ChEMBL document CHEMBL5346944, “Development of a 2,4-Diaminothiazole Series for the Treatment of Human African Trypanosomiasis Highlights the Importance of Static-Cidal Screening of Analogues” (J Med Chem, 2023).
Active and inactive are the calls of the source. The calls are words filed in the database; no cut-off is given here.

Assays:
[1] = Metabolic stability in CD1 mouse liver microsomes assessed as intrinsic clearance by UPLC-MS/MS analysis; format: ADME
How it was run: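 Compound at 0.5 μM incubated with female CD1 mouse liver microsomes (0.5 mg mL-1, 50 mM potassium phosphate pH 7.4). Reaction started with excess NADPH. Aliquots taken at 0, 3, 6, 9, 15, 30 min and quenched in acetonitrile with internal standard, then analysed by UPLC-MS/MS.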

[2] = Antiproliferative activity against human MRC5 cells in presence of 5% Co2 incubated for 69 hrs followed by resazurin addition further incubated for 4 hrs; format: toxicity, cell-based
[3] = Selectivity index, ratio of EC50 for human MRC-5 cells to EC50 for bloodstream-form Trypanosoma brucei; format: toxicity; details: read-out: Selectivity Index
[4] = Metabolic stability in human liver microsomes assessed as intrinsic clearance by UPLC-MS/MS analysis; format: ADME
[5] = Kinetic aqueous solubility of the compound in DMSO by laser nephelometry; format: physicochemical; details: read-out: Kinetic_solubility
Trypanosoma brucei [6] = assay: Antiparasitic activity against bloodstream-form Trypanosoma brucei in presence of 5% Co2 incubated for 69 hrs followed by resazurin addition further incubated for 4 hrs; format: functional, organism-based
[7] = Selectivity ratio of IC50 for inhibition of Trypanosoma brucei GSK3 to EC50 for antiparasitic activity against bloodstream-stage Trypanosoma brucei; format: toxicity
Trypanosoma brucei [8] = assay: Antiparasitic activity against bloodstream-stage Trypanosoma brucei measured after 73 hrs by resazurin assay; format: functional, organism-based
[9] = AUC in NMRI mouse at 50 mg/kg, ip by UPLC-MS/MS analysis; format: ADME, organism-based; set-up: dose 50 mg/kg, route ip; details: in vivo
[10] = Cmax in NMRI mouse at 50 mg/kg, ip by UPLC-MS/MS analysis; format: ADME, organism-based; set-up: dose 50 mg/kg, route ip; details: in vivo
[11] = AUC in Sprague-Dawley rat at 10 mg/kg, po by UPLC-MS/MS analysis; format: ADME, organism-based; set-up: dose 10 mg/kg, route po; details: in vivo
How it was run: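 Oral gavage at 10 mg kg-1 free base in 10% DMSO/40% PEG400/50% water, 5 mL kg-1, to female NMRI mice (n = 3) or Sprague-Dawley rats. Blood drawn at 5, 15, 30 min and 1, 2, 4, 6, 8 h, mixed with two volumes of water, measured by UPLC-MS/MS. Parameters taken from the mean blood concentration–time curve.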

[12] = Free Cmax in Sprague-Dawley rat at 10 mg/kg, po by UPLC-MS/MS analysis; format: ADME, organism-based; details: in vivo
[13] = Cmax in NMRI mouse at 100 mg/kg, ip by UPLC-MS/MS analysis; format: ADME, organism-based; set-up: dose 100 mg/kg, route ip; details: in vivo
[14] = Tmax in NMRI mouse at 50 mg/kg, ip by UPLC-MS/MS analysis; format: ADME, organism-based; details: in vivo
[15] = Free Cmax in NMRI mouse at 50 mg/kg, ip by UPLC-MS/MS analysis; format: ADME, organism-based; details: in vivo
[16] = tested on: Trypanosoma brucei brucei; assay: Antiparasitic activity against Trypanosoma brucei brucei S427 injected in NMRI mouse assessed as cure by measuring reduction in parasitemia at 100 mg/kg, for 4 days by stage I efficacy study; details: time 4.0 day
[17] = Free Cmax in NMRI mouse at 100 mg/kg, ip by UPLC-MS/MS analysis; format: ADME, organism-based; details: in vivo
[18] = tested on: Trypanosoma brucei brucei; assay: Antiparasitic activity against Trypanosoma brucei brucei S427 injected in Sprague-Dawley rat assessed as cure by measuring reduction in parasitemia at 100 mg/kg, po twice daily for 4 days by stage I efficacy study; format: functional, organism-based; details: time 4.0 day

CLH [1] [mL/min/g] | SMILES | EC50 at 69 h [2] [µM] | other results
1.8 | Nc1nc(NC2CCCC(O)C2)sc1C(=O)c1c(F)cccc1F (stereo unspecified) | – | –
14 | Nc1nc(NC2CCCCC2)sc1C(=O)c1ccccc1C(F)(F)F | – | –
4.7 | Nc1nc(Nc2ccc(F)c(F)c2)sc1C(=O)CN1CCOCC1 | 50 | selectivity ratio [3]: 2000
15 | O=C(c1cnc(NC2CCCCC2)s1)C1CCCCC1 | – | –
10.8 | CC(OCC(=O)c1sc(Nc2ccn(C)n2)nc1N)C(F)(F)F (stereo unspecified) | – | –
7.4 | CC(OCC(=O)c1sc(Nc2ccc(F)c(F)c2)nc1N)C(F)(F)F (stereo unspecified) | 50 | –
6.1 | COC(C)(C)CC(=O)c1sc(Nc2ccc(F)c(F)c2)nc1N | 50 | –
2.9 | Nc1nc(NC2CCCCC2)sc1C(=O)c1ccc(OC(F)F)cc1 | – | selectivity ratio [3]: 267; CLH [4]: 0.8 mL/min/g
26 | Nc1nc(Nc2ccc(F)c(F)c2)sc1C(=O)CN1CCCC1C(F)(F)F (stereo unspecified) | – | –
3.8 | COC(C)(C)C(=O)c1sc(NC2CCCCC2)nc1N | – | –
– | CC(OCC(=O)c1sc(Nc2ccc(C(F)(F)F)nc2)nc1N)C(F)(F)F (stereo unspecified) | 50 | –
1.4 | Nc1nc(NC2CCCCC2)sc1C(=O)c1ccc(C(F)(F)F)cc1 | – | –
– | CCOCC(=O)c1sc(Nc2ccc(F)c(F)c2)nc1N | 50 | –
1.2 | Nc1nc(Nc2ccc(F)c(F)c2)sc1C(=O)CCN1CCOCC1 | – | –
21 | Nc1nc(NC2CCCCC2)sc1C(=O)C1CCC1 | – | selectivity ratio [3]: 5
4.1 | Nc1nc(Nc2ccc(F)c(F)c2)sc1C(=O)CN1C[C@@H]2C[C@H]1CO2 | 50 | –
4.9 | Nc1nc(NC2CCCCC2)sc1C(=O)c1ccc(F)cc1 | – | –
12 | Nc1nc(Nc2ccccc2)sc1C(=O)c1ccccc1 | – | CLH [4]: < 0.5 mL/min/g
5 | CC(OCC(=O)c1sc(Nc2ccc3c(c2)OC(F)(F)O3)nc1N)C(F)(F)F (stereo unspecified) | 50 | solubility kinetic [5]: > 100 µg/mL
9 | Nc1nc(Nc2ccc(F)c(F)c2)sc1C(=O)COC1CCC1 | 50 | –
8.8 | Nc1nc(Nc2ccc(F)c(F)c2)sc1C(=O)CN1C[C@H]2CC[C@@H](C1)O2 | 50 | –
5.2 | CC1CCCN1CC(=O)c1sc(Nc2ccc(F)c(F)c2)nc1N (stereo unspecified) | 50 | –
7.7 | Nc1nc(Nc2ccc(F)c(F)c2)sc1C(=O)CN1CCCCC1 | – | –
9 | COc1ccc(Nc2nc(N)c(C(=O)COC(C)C(F)(F)F)s2)cn1 (stereo unspecified) | 50 | solubility kinetic [5]: > 100 µg/mL
8 | CC(C)CC(=O)c1sc(Nc2ccc(F)cc2)nc1N | – | –

CLH [1] [mL/min/g] | SMILES | EC50 at 69 h [2] [µM] | other results
5.9 | CC(C)CC(=O)c1sc(Nc2ccc(F)c(F)c2)nc1N | – | CLH [4]: 3.2 mL/min/g
4.6 | CC(C)(C)CC(=O)c1sc(Nc2ccc(F)c(F)c2)nc1N | – | –
2.1 | Nc1nc(Nc2ccc(F)c(F)c2)sc1C(=O)CN1CCCC1 | – | –
– | CC(OCC(=O)c1sc(Nc2cccc(OC(F)F)c2)nc1N)C(F)(F)F (stereo unspecified) | 50 | EC50 (Trypanosoma brucei [6]): 0.02 µM; solubility kinetic [5]: > 100 µg/mL; selectivity ratio [3]: 2500
– | CC(C)OCCC(=O)c1sc(Nc2ccc(F)c(F)c2)nc1N | 50 | –
33 | Nc1nc(Nc2ccc(F)c(F)c2)sc1C(=O)CN1CCCC(F)(F)C1 | – | –
8.1 | C[C@@H]1CN(CC(=O)c2sc(Nc3ccc(F)c(F)c3)nc2N)C[C@H](C)O1 | 50 | EC50 (Trypanosoma brucei [6]): 0.05 µM; selectivity ratio [3]: 1000
8.9 | Nc1nc(NC2CCCCC2)sc1C(=O)C1CCCCC1 | – | –
9.3 | Nc1nc(Nc2ccc(F)c(F)c2)sc1C(=O)CN1CCC(F)(F)CC1 | – | –
4.1 | Nc1nc(NC2CCCCC2)sc1C(=O)c1ccncc1 | – | –
12 | Nc1nc(NC2CCCCC2)sc1C(=O)c1ccc(F)c(F)c1 | – | –
3.6 | Nc1nc(NC2CCCCC2)sc1C(=O)c1cc(F)cc(F)c1 | – | –
9.7 | Nc1nc(NC2CCCCC2)sc1C(=O)c1ccccc1F | 2 | –
9.3 | CC(C)OCC(=O)c1sc(Nc2ccc(F)c(F)c2)nc1N | 50 | –
7.3 | Nc1nc(Nc2ccccc2)sc1C(=O)c1ccc(F)cc1 | – | –
– | Nc1nc(Nc2ccc(F)c(F)c2)sc1C(=O)COC(CF)CF | 50 | –
5.3 | CC(OCC(=O)c1sc(Nc2ccc(Cl)cc2)nc1N)C(F)(F)F (stereo unspecified) | 50 | solubility kinetic [5]: > 100 µg/mL
– | CC(C)(C)OCC(=O)c1sc(Nc2ccc(F)c(F)c2)nc1N | 50 | –
2.2 | CC(C)(O)CC(=O)c1sc(Nc2ccc(F)c(F)c2)nc1N | – | AUC [9]: 1900 µg·h/mL; Cmax [10]: 18000 ng/mL; AUC [11]: 470 µg·h/mL; fCmax [12]: 195 ng/mL; Cmax [13]: 36000 ng/mL; Tmax [14]: 30 min; fCmax [15]: 2600 ng/mL; Activity [16]: inactive; fCmax [17]: 5200 ng/mL; Activity [18]: inactive; CLH [4]: < 0.5 mL/min/g
2.3 | CC(OCC(=O)c1sc(Nc2ccc(C(F)(F)F)cc2)nc1N)C(F)(F)F (stereo unspecified) | – | solubility kinetic [5]: > 100 µg/mL
6.5 | Nc1nc(NC2CCCCC2)sc1C(=O)c1ccc(F)cc1F | – | –
4.1 | Nc1nc(NC2CCCCC2)sc1C(=O)c1c(Cl)cccc1Cl | – | –
0.5 | CC(C)C(=O)c1sc(NC2CCCCC2)nc1N | – | –
5.2 | Nc1nc(Nc2ccc(F)c(F)c2)sc1C(=O)COC1CC(F)(F)C1(F)F (stereo unspecified) | – | –

SMILES | CLH [1] [mL/min/g] | EC50 at 69 h [2] [µM] | other results
CC(C)(C)C(=O)c1sc(NC2CCCCC2)nc1N | 2.5 | – | Ratio IC50/EC50 [7]: 70; EC50 (Trypanosoma brucei [8]): 0.26 µM
